Results on 167 variants are retold here after the RNAGym collection of RNA variant scans (doi:10.1126/science.aae0568).

This sample holds only a part of the variants without activity. Where only a bound is given, the exact number is not on record here.

The chains are these.
B1: tRNA (parent)
chain: GUUCCGUUGGCGUAAUGGUAACGCGUCUCCCUCCUAAGGAGAAGACUGCGGGUUCGAGUCCCGUACGGAACG

Variants of B1 are the subject of this series. The experiment in a line: yeast fitness relative to wild type (ratio to wild type); higher = fitter; tRNA-Arg(CCU), competitive growth, 37 C, YPD. The gist of the method: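 The tRNA-Arg(CCU) gene variants were made by chemical synthesis with a 3% per-site mutation rate at 69 sites and inserted at the native genomic locus of Saccharomyces cerevisiae. After pooling, the strains were competed in YPD at 37°C for 24 hours in six parallel replicates. Gene amplicons from the start population and each end population were read by 100-nucleotide paired-end sequencing, and Darwinian fitness relative to wild type was taken from genotype frequency changes. Genotypes needed ≥ 100 starting reads, and estimates < 0.5 were set to 0.5.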
On to U47C C66U A70U, for which the yeast fitness was found to be 0.548.

With G48A G67U, the yeast fitness worked out at 0.9.

On to C46U U54C A70U, for which the yeast fitness was 0.804.

Regarding G48C C61G, the yeast fitness worked out at 0.629.

Regarding U47C G58C A65C, the yeast fitness was 0.614.

On to G48A G51C G67C, for which the yeast fitness is no more than 0.5.

U47A A69U: the yeast fitness is 0.984.

As for U47A C61U, the yeast fitness came out at 0.948.

On to U47A C55G C61U, for which the yeast fitness came out at 0.522.

On to U47G G68U, for which the yeast fitness was determined as 0.568.

In the case of U47C G52A G63A, the yeast fitness is no more than 0.5.

In the case of G48C G50C, the yeast fitness came to 0.68.

Turning to C46U U59A, the yeast fitness came to 0.877.

G48C A57G A69U: the yeast fitness turned out to be 0.562.

Take G48A G52C U54C C66U: the yeast fitness was no more than 0.5.

In the case of U47C U59A, the yeast fitness is 0.961.

With U47C A70C, the yeast fitness stood at 1.07.

Regarding U47C A70U, the yeast fitness is 0.955.

Regarding G48A C66G A70G, the yeast fitness amounted to 0.632.

With U47C C61U, the yeast fitness stood at 0.888.

Consider G48A U53C C60A, for which the yeast fitness was no more than 0.5.

On to G48C C49U C62U, for which the yeast fitness is 0.637.

Consider G48A C55U A65C, for which the yeast fitness worked out at 0.627.

Take U47A G48C G51A C61A: the yeast fitness is no more than 0.5.

With G48A U59C, the yeast fitness amounted to 0.934.

With G48C C61A A65U, the yeast fitness is 0.687.

U47C G50A: the yeast fitness was 0.99.

For U47C G52C, the yeast fitness came out at 0.612.

For the variant G48C C66U, the yeast fitness amounted to 0.932.

G48A G58C: the yeast fitness was found to be 0.979.

As for U47A G48C G67C, the yeast fitness came out at 0.538.

Consider G48C A69C, for which the yeast fitness stood at 1.05.

As to G48A C55U A69U, the yeast fitness amounted to 0.522.

For the variant C46U U47A G68C, the yeast fitness is 0.558.

With U47G G56A, the yeast fitness is 0.646.

With G48C G51C A57U G68C, the yeast fitness was no more than 0.5.

In the case of G48A C61A A65C, the yeast fitness is no more than 0.5.

Turning to U47A G56A, the yeast fitness was 0.964.

Turning to G48C G51A, the yeast fitness came to 0.849.

For U47C C60A C61G A69U, the yeast fitness is no more than 0.5.

For the variant U47G A57U, the yeast fitness is no more than 0.5.

Consider U47G A57G, for which the yeast fitness stood at 0.7.

With G48A C61G A65C, the yeast fitness was no more than 0.5.

Consider G48A G50C, for which the yeast fitness came to 1.07.

As for G48A C62G A69U, the yeast fitness came to 1.03.

U47C C66U: the yeast fitness came to 0.963.

Turning to G48A U54C, the yeast fitness is 0.929.

For U47C U53C A57C, the yeast fitness was no more than 0.5.

With U47A C55G, the yeast fitness came out at 0.684.

For the variant U47C G48C, the yeast fitness is 0.797.

In the case of C46U U59G C60A G63C A69U, the yeast fitness is 0.632.

U47A G48C G56A: the yeast fitness is no more than 0.5.

For G48A G50A A70U, the yeast fitness came to 0.812.

Turning to G48C C49U A65U A69U, the yeast fitness was no more than 0.5.

G48A A57U A65U C66A: the yeast fitness is no more than 0.5.

Turning to G48C A57C, the yeast fitness came to 0.594.

Regarding U47C C62U, the yeast fitness amounted to 0.944.

With G48C C60G, the yeast fitness worked out at 0.719.

Turning to C46U U59A C61G C66U, the yeast fitness is 0.649.

As for U47C G58A G67A, the yeast fitness was determined as 0.584.

With C46U U64A, the yeast fitness amounted to 1.03.

Take C46U U64C: the yeast fitness turned out to be 1.01.

Regarding G48A C60U A65U, the yeast fitness stood at 0.726.

With G48A G58C C66U, the yeast fitness was determined as 0.714.

Regarding G48C C49U A70U, the yeast fitness is 0.724.

For U47C C60A, the yeast fitness was determined as 0.603.

Regarding G48A G52C A57C, the yeast fitness was found to be 0.622.

In the case of G48A G63C, the yeast fitness came to 0.89.

In the case of G48A G68U A70C, the yeast fitness is 0.809.

With G48A G51A U59C, the yeast fitness came to 0.956.

With U47C C55U G68C, the yeast fitness is 0.517.

On to U47G C66U, for which the yeast fitness amounted to 0.691.

Turning to U47G C66G, the yeast fitness is 0.517.

As to G48A G51C C60A U64C, the yeast fitness turned out to be 0.853.

U47C C66U A69C: the yeast fitness amounted to 0.675.

Regarding G48A G50U U54G A70U, the yeast fitness is no more than 0.5.

As to U47A G58C, the yeast fitness is 1.06.

Regarding G48C C49G, the yeast fitness amounted to 0.621.

G48A C61G A70C: the yeast fitness was 0.531.

As for G48A G56A, the yeast fitness stood at 1.02.

Turning to G48A C61U A70C, the yeast fitness is 0.989.

As to U47C U53A, the yeast fitness was determined as 0.604.

As to G48A G51C, the yeast fitness turned out to be 0.655.

Consider U47G A70C, for which the yeast fitness was determined as 0.685.

As to U47C G63C C66U, the yeast fitness is no more than 0.5.

As for U47C U59A G63C, the yeast fitness is 0.58.

In the case of G48A A69C, the yeast fitness worked out at 0.96.

In the case of G48A U64C, the yeast fitness stood at 0.816.

As to U47A G48C, the yeast fitness was determined as 0.82.

For U47C G52A C61G, the yeast fitness is no more than 0.5.

With G48A C60U, the yeast fitness turned out to be 0.847.

For the variant G48A C60A, the yeast fitness amounted to 0.695.

As for U47C G51C U59C, the yeast fitness is no more than 0.5.

As for G48A C66A, the yeast fitness amounted to 0.929.

Consider G48A C62A, for which the yeast fitness came to 0.978.

As for U47C C55G, the yeast fitness is 0.733.

U47C C55U: the yeast fitness turned out to be 0.796.

As for U47C C55A, the yeast fitness stood at 0.699.

On to C46U U54C A57G, for which the yeast fitness came to 0.622.

Take U47C U59A A65C A70C: the yeast fitness is no more than 0.5.

Take U47G C49U: the yeast fitness was found to be 0.682.

U47G C49A: the yeast fitness is 0.68.

Take U47C A57G A69U: the yeast fitness is 0.569.

With C46U U53C A70U, the yeast fitness worked out at 0.608.

As to G48A C55U C60G, the yeast fitness came out at 0.727.

Take C46U U47G: the yeast fitness turned out to be 0.823.

C46U U47C: the yeast fitness was 0.911.

Consider G48A C55A C60G, for which the yeast fitness is 0.513.

For the variant G48C C49A U53A G56A G58C, the yeast fitness stood at 0.611.

Consider G48A C61A G68U, for which the yeast fitness is 0.561.

Regarding G48A C49U, the yeast fitness is 0.97.

On to G48A A65C, for which the yeast fitness amounted to 0.901.

On to U47G G50C, for which the yeast fitness was no more than 0.5.

On to G48A C66U A69C, for which the yeast fitness came to 0.719.

With U47C A57U A65U, the yeast fitness was 0.567.

On to U47G G63A, for which the yeast fitness was 0.561.

For G48A A70G, the yeast fitness worked out at 1.12.

As for G48A C60G G63C, the yeast fitness was no more than 0.5.

Consider G48A C66A G67A, for which the yeast fitness is no more than 0.5.

Turning to U47A A70C, the yeast fitness is 0.842.

With G48C A65G, the yeast fitness turned out to be 1.01.

Consider G48C A65U, for which the yeast fitness was found to be 0.75.

In the case of U47C G67A, the yeast fitness was 0.874.

For the variant U47G C60G C62A A65G, the yeast fitness is no more than 0.5.

For G48C C49U C60A A65U, the yeast fitness is no more than 0.5.

Consider G48C C55G, for which the yeast fitness came out at 0.78.

On to G48C C55U, for which the yeast fitness was 0.668.

As for G48C C55A, the yeast fitness amounted to 0.703.

On to U47G U59A C66A A70C, for which the yeast fitness is no more than 0.5.

As for U47A G50C, the yeast fitness came to 0.69.

Take U47G C60G: the yeast fitness turned out to be 0.675.

With U47G C60U, the yeast fitness is 0.548.

As for U47C G58A, the yeast fitness is 0.986.

For U47A U59C, the yeast fitness came to 0.873.

Regarding G48A G63A A65C, the yeast fitness was no more than 0.5.

As to G48C C62U A69C, the yeast fitness is 0.701.

Regarding G48C C49U U54G C66A, the yeast fitness was determined as 0.624.

Consider U47C A57G, for which the yeast fitness is 0.921.

Consider U47C G63C, for which the yeast fitness came to 0.769.

With U47A C60U G63C A69U, the yeast fitness is no more than 0.5.

U47G C62G A69U: the yeast fitness amounted to 0.545.

As for U47G C62G A69C, the yeast fitness was 0.508.

As for U47C G68A, the yeast fitness came out at 0.876.

Turning to G48A C55A G58C, the yeast fitness was determined as 0.516.

As for G48A G52A G67A, the yeast fitness stood at 0.648.

Regarding G48A G52A G67C, the yeast fitness stood at 0.536.

Regarding U47C A65U, the yeast fitness is 0.998.

U47A C49G A69U: the yeast fitness amounted to 0.577.

For the variant U47G G51A, the yeast fitness stood at 0.588.

In the case of U47C G56A, the yeast fitness is 0.999.

For C46U U59C C62G A65U, the yeast fitness was determined as 0.557.

On to U47C C49U, for which the yeast fitness is 0.987.

Regarding U47C C49A, the yeast fitness turned out to be 0.65.

In the case of G48A G56C C62U, the yeast fitness came to 0.65.

Take G48A C61A: the yeast fitness is 0.682.

With G48A C61U, the yeast fitness was determined as 1.04.

As for U47A G68A, the yeast fitness was determined as 0.621.

Take U47A G68U: the yeast fitness stood at 0.775.

For U47A A57U, the yeast fitness came out at 0.655.

Take G48A: the yeast fitness was found to be 0.982.

In the case of G48C, the yeast fitness is 0.977.

In the case of G48A A57G, the yeast fitness was 0.972.

For the variant G48A C55G C62U, the yeast fitness is no more than 0.5.

On to U47C C61U A65U C66U, for which the yeast fitness was no more than 0.5.

As for U47C A69U, the yeast fitness came out at 1.08.

Regarding G48A C60G A70C, the yeast fitness was no more than 0.5.

For U47A C55G G68A, the yeast fitness is no more than 0.5.
